“And” between values parts separate entries of the source, which are not always exact repeats. Equal entries are not always repeated. The source made the active and inactive calls. The calls are words filed in the database; no cut-off is given here.
How the values were obtained:
[1] = molecular target: Human immunodeficiency virus type 1 reverse transcriptase (Human immunodeficiency virus 1) (UniProt Q72547); test: (§1) Inhibition of recombinant HIV1 reverse transcriptase using 234-nt long RNA/18-mer DNA oligonucleotide as template/primer assessed as remaining activity at 50 uM preincubated for 15 mins followed by incubation with template/primer for 40 mins by liquid scintillation counting in presence of alpha[P33]-dCTP relative to control
[2] = (§2) Cytotoxicity against human U2OS cells assessed as cell viability at 50 uM after 48 hrs relative to control; format: cell-based; conditions: U2OS cells, read-out: Activity
Procedure, shortened: (§3)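 U2OS cells seeded at 3.5 × 10^3 on electrode plates; after 24 h compound added at a single concentration (final DMSO 0.5%) and impedance cell index followed for 48 h. Graded against DMSO-treated cells: >50% reduction toxic, 20-50% moderately toxic, ≤20% non-toxic.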

[3] = tested on: Human immunodeficiency virus 1; test: Antiviral activity against HIV1 virus-like particles harboring wild type reverse transcriptase infected in human U2OS cells after 24 hrs by Renilla luciferase assay; format: functional, organism-based
Procedure, shortened: (§4)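 U2OS cells seeded 5 × 10^4 per well, infected next day with HIV-1 VLPs carrying wt or mutant RT at MOI 0.01 with polybrene 6 μg/mL plus compound; 1 h at 37 °C, washed, compound-containing media 24 h, then compound-free media 24 h. Lysate Gluc activity (Renilla luciferase reagent) normalised to protein.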

[4] = molecular target: Human immunodeficiency virus type 1 reverse transcriptase (Human immunodeficiency virus 1, UniProt Q72547); test: (§5) Inhibition of HIV1 reverse transcriptase using 234-nt long RNA/18-mer DNA oligonucleotide as template/primer preincubated for 15 mins followed by incubation with template/primer for 40 mins by liquid scintillation counting in presence of alpha[P33]-dCTP
[5] = Cytotoxicity against human U2OS cells assessed as reduction of cell viability after 48 hrs; format: cell-based
Procedure, shortened: (§6)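 Impedance-based real-time viability: U2OS (3.5 × 10^3) or TZM-bl (8.5 × 10^3) cells seeded on electrode plates, compounds in DMSO added 24 h later (final DMSO 0.5%), cell index recorded over a further 48 h. CC50 = concentration lowering cell index by 50% relative to DMSO-only cells.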

[6] = tested on: Human immunodeficiency virus 1; test: Antiviral activity against HIV1 virus-like particles harboring wild type reverse transcriptase infected in human U2OS cells assessed as remaining viral activity at 50 uM after 24 hrs by Renilla luciferase assay relative to control; format: functional; procedure, shortened: as §4
[7] = molecular target: Human immunodeficiency virus type 1 reverse transcriptase (Human immunodeficiency virus 1) (UniProt Q72547); test: as §1, with “200” for “50”
[8] = Cytotoxicity against human TZM-bl cells assessed as reduction of cell viability after 48 hrs; format: cell-based; procedure, shortened: as §6
U2OS [9] = test: as §2; format: cell-based; conditions: u2os, 48 h, 50 µM; procedure, shortened: as §3
[10] = tested on: Human immunodeficiency virus 1; test: Antiviral activity against HIV1 virus-like particles harboring wild type reverse transcriptase infected in human U2OS cells assessed as remaining viral activity at 5 uM after 24 hrs by Renilla luciferase assay relative to control; format: functional; procedure, shortened: as §4
[11] = tested on: Human immunodeficiency virus 1; test: Antiviral activity against HIV1 virion infected in human TZM-bl cells after 48 hrs by firefly luciferase assay; format: functional, organism-based
Procedure, shortened: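 TZM-bl cells (LTR-driven firefly luciferase), 5 × 10^4 per well, infected next day with ACH-2-derived HIV-1 stock (PMA-induced; 30 ng p24 per well) plus compound for 2 h at 37 °C; medium then replaced with compound-containing medium for 48 h.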

U2OS [12] = test: (§7) Cytotoxicity against human U2OS cells assessed as cell viability at 5 uM after 48 hrs relative to control; format: cell-based; conditions: u2os, 48 h, 5 µM; procedure, shortened: as §3
[13] = as §7; format: cell-based; conditions: U2OS cells, read-out: Activity; procedure, shortened: as §3
[14] = tested on: Human immunodeficiency virus 1; test: Potency index, ratio of nevirapine IC50 to compound IC50 for HIV1 virus-like particles infected in human U2OS cells; format: functional
[15] = tested on: Human immunodeficiency virus 1; test: Antiviral activity against HIV1 virus-like particles harboring reverse transcriptase K103N/Y181C double mutant infected in human U2OS cells after 24 hrs by Renilla luciferase assay; format: functional, organism-based; procedure, shortened: as §4
[16] = tested on: Human immunodeficiency virus 1; test: Selectivity ratio of IC50 for HIV1 virus-like particles harboring reverse transcriptase K103N/Y181C double mutant to IC50 for HIV1 virus-like particles harboring wild type reverse transcriptase; format: functional
[17] = tested on: Human immunodeficiency virus 1; test: Antiviral activity against HIV1 virus-like particles harboring reverse transcriptase Y181C mutant infected in human U2OS cells after 24 hrs by Renilla luciferase assay; format: functional, organism-based; procedure, shortened: as §4
[18] = tested on: Human immunodeficiency virus 1; test: Antiviral activity against HIV1 virus-like particles harboring reverse transcriptase K103N mutant infected in human U2OS cells after 24 hrs by Renilla luciferase assay; format: functional, organism-based; procedure, shortened: as §4
[19] = molecular target: Human immunodeficiency virus type 1 reverse transcriptase (Human immunodeficiency virus 1) (UniProt Q72547); test: as §5
[20] = Selectivity index, ratio of CC50 for human U2OS cells to IC50 for HIV1 virus-like particles infected in U2OS cells; format: functional
[21] = Selectivity index, ratio of CC50 for human TZM-bl cells to IC50 for HIV1 virion […]; format: functional
[22] = Human immunodeficiency virus 1, U2OS, 24 h, read-out: IC50
[23] = Human immunodeficiency virus 1, TZM-bl, 48 h, read-out: IC50

| Structure (SMILES) | Activity [1] | viability at 48 h, 50 µM [2] [%] | IC50 [3, 22] [µM] | IC50 ([4]; read-out: IC50) [µM] | CC50 at 48 h [5] [µM] | Activity [6] [%] | Activity [7] | further results |
| --- | --- | --- | --- | --- | --- | --- | --- | --- |
| Cc1ccccc1Nc1nc(Cn2ccc(C(F)(F)F)cc2=O)nc(=N)[nH]1 | 88% | 105 | > 50 | > 200 | > 50 | 101 | 89% | – |
| Cc1ccnc2c1NC(=O)c1cccnc1N2C1CC1 [NEVIRAPINE] | 13.7% | – | – | – | > 100 | – | 9% | CC50 at 48 h [8]: > 100 µM; Activity (U2OS [9]): Non-toxic; Activity [10]: 0.5%; IC50 [11, 23]: 0.026 µM; Activity (U2OS [12]): Non-toxic |
| Cc1ccc(Nc2nc(COc3ccc(Cl)cc3)nc(=N)[nH]2)cc1 | 79% | 76 | > 50 | > 200 | > 50 | 82 | 86% | Activity [10]: 125%; viability at 48 h, 5 µM [13]: 93% |
| O=C1NC(=S)N(CCC2=CCCCC2)C(=O)/C1=C\NCCO | 92% | 98 | > 50 | > 200 | > 50 | 54 | 78% | – |
| CCOC(=O)c1[nH]c2ccc(F)cc2c1NC(=O)NC1CCCCC1 | 81% | 103 | > 50 | > 50 | > 50 | 84 | 42% | – |
| Cc1c(CCC(=O)NCC(=O)NCC(=O)O)c(=O)oc2c(C)c(O)ccc12 | 92% | 99 | > 50 | > 200 | > 50 | 94 | 93% | – |
| Nc1c(NCCO)cc(Nc2ccccc2)c2c1C(=O)c1ccccc1C2=O | 90% | 42 | > 5 | > 200 | > 5 | – | 66% | Activity [10]: 111%; viability at 48 h, 5 µM [13]: 99% |
| CNc1nc(Nc2ccc(C)cc2)nc(Nc2ccc(C)cc2)n1 | 85% and 86% | 46 | > 5 | > 200 | > 5 | – | 79% and 82% | Activity (U2OS [9]): 40%; Activity [10]: 84% and 80%; Activity (U2OS [12]): 91%; viability at 48 h, 5 µM [13]: 96% |
| Cc1ccc(Nc2nc(NCC3CCCO3)nc(Nc3ccc(C)cc3)n2)cc1 (stereo in doubt; 8(n.p)) [listing 1 of 2 here] | 59% | – | – | – | – | – | 53% | – |
| Nc1nc(COC(=O)c2c[nH]c3ccccc23)nc(Cc2ccc(F)cc2)n1 | 86% | 101 | > 50 | > 200 | > 50 | 118 | 87% | – |
| Cc1ccc2[nH]c(=O)c(CN(CCCO)C(=S)NC[C@@H]3CCCO3)cc2c1 | 98% | 108 | > 50 | > 200 | > 50 | 68 | 108% | – |
| c1coc(CNc2nc(NCc3ccco3)c3nc(NCc4ccco4)[nH]c3n2)c1 | 92% | 116 | > 50 | > 200 | > 50 | 104 | 102% | – |
| Cc1ccc(Nc2nc(Nc3ccc(C)cc3)nc(Nc3ccc(C)cc3)n2)cc1 | – | – | – | – | > 50 | – | – | CC50 at 48 h [8]: > 50 µM; IC50 ([3]; u2os): Not Active |
| Cc1ccc(Nc2nc(NCC3CCCO3)nc(NCC3CCCO3)n2)cc1 (stereo not drawn) | – | – | – | – | > 50 | – | – | CC50 at 48 h [8]: > 50 µM; IC50 ([3]; u2os): Not Active |
| Cc1ccc(Nc2nc(NCC3CCCO3)nc(Nc3ccc(C)cc3)n2)cc1 (stereo in doubt; 8) | – | – | – | – | > 50 | – | – | IC50 ([3]; u2os, read-out: IC50): 16 µM; IC50 [4]: Not Active; IC50 ([11]; tzm-bl): Not Active; Ratio IC50 [14]: 10 |
| Cc1ccc(Nc2nc(NCC3CCCO3)nc(Nc3ccc(C)cc3)n2)cc1 (single isomer, unassigned; isomer 1) | – | – | – | – | – | – | – | IC50 ([3]; u2os, read-out: IC50): 18.2 µM |
| COc1ccc(Nc2nc(Nc3ccc(OC)cc3)nc(NC3CCCC3)n2)cc1 | 94% | 67 | > 5 | > 200 | > 50 | 30 | 98% | Activity [10]: 94%; viability at 48 h, 5 µM [13]: 87% |
| Cc1ccc(Nc2nc(O)nc(Nc3ccc(C)cc3)n2)cc1 | – | – | 0.067 | 55.1 | > 12.5 | – | – | CC50 at 48 h [8]: > 12.5 µM; IC50 ([15]; Human immunodeficiency virus 1, U2OS): 8 µM; Ratio IC50 [16]: >100; IC50 [11, 23]: 0.16 µM; Activity [17]: inactive; Activity [18]: inactive |
| Cc1ccc(Nc2nc(NCC3CCCO3)nc(Nc3ccc(C)cc3)n2)cc1 (single isomer, unassigned; isomer 2) | – | – | – | – | – | – | – | CC50 at 48 h [8]: > 50 µM; IC50 ([3]; u2os, read-out: IC50): 32 µM |
| CCCn1c(NCCN(CC)CC)nc2c1c(=O)[nH]c(=O)n2C | 89% | 101 | > 50 | > 200 | > 50 | 128 | 103% | – |
| Cc1ccc(Nc2nc(NCC3CCCO3)nc(Nc3ccc(C)cc3)n2)cc1 (stereo in doubt; 8(n.p)) [listing 2 of 2 here] | – | 66 | – | 106 | – | 5.2 | – | IC50 ([3]; u2os, read-out: IC50): 0.33 µM; Activity [10]: 20%; viability at 48 h, 5 µM [13]: 90% |
| Cc1ccc(Nc2nc(N)nc(Nc3ccc(C)cc3)n2)cc1 | – | – | 2.5 | 116 | 42.2 | – | – | CC50 at 48 h [8]: 57 µM; Activity [15]: inactive; inhibition [19]: Dose-dependent effect; IC50 [11, 23]: 5.6 µM; Activity [17]: inactive; Activity [18]: inactive; Ratio CC50/IC50 [20]: 17; Ratio CC50/IC50 [21]: 10 |
| Cc1ccc(Nc2nc(N)nc(COC(=O)c3cnc4ccccc4n3)n2)cc1 | 82% | 103 | > 50 | > 200 | > 50 | 75 | 54% | – |
| Cc1ccccc1Nc1nc(N)nc(CN(C)Cc2ccc(F)cc2)n1 | 103% | 84 | > 50 | > 200 | > 50 | 53 | 89% | Activity [10]: 151%; viability at 48 h, 5 µM [13]: 96% |
